In brackets after ≈: the same amount, converted by molar mass.
Columns and labels:
Enterobacter cloacae [1] = test: Antibacterial activity against drug-resistant Enterobacter cloacae EcDC64 isolate expressing AcrAB-TolC efflux pump by broth microdilution method; assay type: functional
Method in brief: (§1)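 Broth microdilution MICs for detergents and dyes (SDS, sodium cholate, sodium deoxycholate, acriflavine, ethidium bromide, Triton X-100, crystal violet). E. cloacae inoculum 5 × 10^5 CFU/ml, incubated 16 to 20 h at 37°C. The MIC was the lowest concentration giving complete growth inhibition. The acrA knockout carries a kanamycin-resistance insertion made by Red-mediated recombination.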

Enterobacter cloacae [2] = test: Antibacterial activity against drug-resistant AcrAB-TolC efflux pump deficient Enterobacter cloacae EcdeltaacrA isolate by broth microdilution method; assay type: functional; method in brief: as §1
Enterobacter cloacae [3] = test: Antibacterial activity against drug-resistant AcrAB-TolC efflux pump deficient Enterobacter cloacae EcdeltaacrA isolate expressing pAP2 plasmid containing Enterobacter cloacae acrA gene by broth microdilution method; assay type: functional; method in brief: as §1
Enterobacter cloacae [4] = test: Antibacterial activity against drug-resistant AcrAB-TolC efflux pump deficient Enterobacter cloacae EcdeltaacrA isolate expressing pACYC184 plasmid by broth microdilution method; assay type: functional; method in brief: as §1
Enterobacter cloacae [5] = test: Antibacterial activity against drug-resistant Enterobacter cloacae EcDC64 isolate expressing pBGS18 plasmid by broth microdilution method
Enterobacter cloacae [6] = test: Antibacterial activity against drug-resistant Enterobacter cloacae EcDC64 isolate expressing pAP3 plasmid containing Enterobacter aerogenes acrR gene by broth microdilution method
Enterobacter cloacae [7] = test: Antibacterial activity against drug-resistant Enterobacter cloacae EcDC64 isolate expressing pAP1 containing Escherichia coli ampD by Etest; assay type: functional
Enterobacter cloacae [8] = test: Antibacterial activity against drug-resistant Enterobacter cloacae EcDC64 isolate expressing AcrAB-TolC efflux pump by Etest; assay type: functional
Enterobacter cloacae [9] = test: Antibacterial activity against drug-resistant Enterobacter cloacae EcDC64 isolate expressing AcrAB-TolC efflux pump in presence of 20 ug/ml efflux pump inhibitor Phe-Arg-beta-naphthylamide by Etest
Enterobacter cloacae [10] = test: Antibacterial activity against drug-resistant AcrAB-TolC efflux pump deficient Enterobacter cloacae EcdeltaacrA isolate by Etest; assay type: functional
Enterobacter cloacae [11] = test: Antibacterial activity against drug-resistant AcrAB-TolC efflux pump deficient Enterobacter cloacae EcdeltaacrA isolate in presence of 20 ug/ml efflux pump inhibitor Phe-Arg-beta-naphthylamide by Etest; assay type: functional
Enterobacter cloacae [12] = test: Antibacterial activity against drug-resistant AcrAB-TolC efflux pump deficient Enterobacter cloacae EcdeltaacrA isolate expressing pAP2 plasmid containing Enterobacter cloacae acrA gene by Etest; assay type: functional
Enterobacter cloacae [13] = test: Antibacterial activity against drug-resistant AcrAB-TolC efflux pump deficient Enterobacter cloacae EcdeltaacrA isolate expressing pACYC184 plasmid by Etest; assay type: functional
Enterobacter cloacae [14] = test: Antibacterial activity against drug-resistant AcrAB-TolC efflux pump deficient Enterobacter cloacae EcdeltaacrA isolate expressing pAP3 plasmid containing Enterobacter aerogenes acrR gene by Etest; assay type: functional
Enterobacter cloacae [15] = test: Antibacterial activity against drug-resistant AcrAB-TolC efflux pump deficient Enterobacter cloacae EcdeltaacrA isolate expressing pBGS18 plasmid by Etest; assay type: functional
Enterobacter cloacae [16] = settings: EcDC64
Enterobacter cloacae [17] = system: Enterobacter cloacae
Enterobacter cloacae [18] = system: Enterobacter cloacae; remark: listed apart in the source
Enterobacter cloacae [19] = system: Enterobacter cloacae; remark: listed apart in the source
Enterobacter cloacae [20] = system: Enterobacter cloacae; remark: listed apart in the source
Enterobacter cloacae [21] = system: Enterobacter cloacae; remark: listed apart in the source
Enterobacter cloacae [22] = system: Enterobacter cloacae; remark: listed apart in the source

For `C[n+]1c2cc(N)ccc2cc2ccc(N)cc21.[Cl-]` [EUFLAVINE], the MIC (Enterobacter cloacae [1]) was 128 µg/mL, the MIC (Enterobacter cloacae [2]) was 16 µg/mL and the MIC (Enterobacter cloacae [3]) was 64 µg/mL. For the same compound, the MIC (Enterobacter cloacae [4]) was 16 µg/mL, the MIC (Enterobacter cloacae [5]) was 128 µg/mL and the MIC (Enterobacter cloacae [6]) was 32 µg/mL.
`CN(C)c1ccc(C(=C2C=CC(=[N+](C)C)C=C2)c2ccc(N(C)C)cc2)cc1.[Cl-]` [GENTIAN VIOLET] gave an MIC (Enterobacter cloacae [1]) of 4100 µg/mL, an MIC (Enterobacter cloacae [2]) of 512 µg/mL and an MIC (Enterobacter cloacae [3]) of 1020 µg/mL. For the same compound, the MIC (Enterobacter cloacae [4]) was 256 µg/mL, the MIC (Enterobacter cloacae [5]) was 4100 µg/mL and the MIC (Enterobacter cloacae [6]) was 1020 µg/mL.
`CC[n+]1c(-c2ccccc2)c2cc(N)ccc2c2ccc(N)cc21.[Br-]` [HOMIDIUM BROMIDE] showed an MIC (Enterobacter cloacae [1]) of 2050 µg/mL, an MIC (Enterobacter cloacae [2]) of 128 µg/mL and an MIC (Enterobacter cloacae [3]) of 1020 µg/mL. For the same compound, the MIC (Enterobacter cloacae [4]) was 64 µg/mL, the MIC (Enterobacter cloacae [5]) was 2050 µg/mL and the MIC (Enterobacter cloacae [6]) was 256 µg/mL.
For `C[C@@H](O)[C@H]1C(=O)N2C(C(=O)O)=C(SCCNC=N)C[C@H]12` [IMIPENEM ANHYDROUS], the MIC (Enterobacter cloacae [7]) was 2 µg/mL (≈ 6.68 µM), the MIC (Enterobacter cloacae [8]) was greater than 32 µg/mL and the MIC (Enterobacter cloacae [9]) was 32 µg/mL. It also gave an MIC (Enterobacter cloacae [10]) of 24 µg/mL (≈ 80.2 µM), an MIC (Enterobacter cloacae [11]) of 6 µg/mL and an MIC (Enterobacter cloacae [12]) greater than 32 µg/mL. For the same compound, the MIC (Enterobacter cloacae [13]) was greater than 32 µg/mL, the MIC (Enterobacter cloacae [14]) was 24 µg/mL (≈ 80.2 µM) and the MIC (Enterobacter cloacae [15]) was greater than 32 µg/mL.
With `C[C@@H](O)[C@H]1C(=O)N2C(C(=O)O)=C(S[C@@H]3CN[C@H](C(=O)N(C)C)C3)[C@H](C)[C@H]12` [MEROPENEM] the MIC (Enterobacter cloacae [7]) was 0.75 µg/mL (≈ 1.96 µM), the MIC (Enterobacter cloacae [8]) was greater than 32 µg/mL and the MIC (Enterobacter cloacae [9]) was 32 µg/mL. It also gave an MIC (Enterobacter cloacae [10]) of 24 µg/mL (≈ 62.6 µM), an MIC (Enterobacter cloacae [11]) of 1 µg/mL and an MIC (Enterobacter cloacae [12]) greater than 32 µg/mL. For the same compound, the MIC (Enterobacter cloacae [13]) was greater than 32 µg/mL, the MIC (Enterobacter cloacae [14]) was 24 µg/mL (≈ 62.6 µM) and the MIC (Enterobacter cloacae [15]) was greater than 32 µg/mL.
Compound `CCCCCCCCCCCCOS(=O)(=O)[O-].[Na+]` [SODIUM LAURYL SULFATE] has an MIC (Enterobacter cloacae [1]) of 8190 µg/mL, an MIC (Enterobacter cloacae [2]) of 256 µg/mL and an MIC (Enterobacter cloacae [3]) of 4100 µg/mL. For the same compound, the MIC (Enterobacter cloacae [4]) was 128 µg/mL, the MIC (Enterobacter cloacae [5]) was 8190 µg/mL and the MIC (Enterobacter cloacae [6]) was 1020 µg/mL.
GENTAMICIN was tested, and the MIC (Enterobacter cloacae [16]) was 1.5 µg/mL, the MIC (Enterobacter cloacae [17]) was 0.125 µg/mL and the MIC (Enterobacter cloacae [18]) was 0.094 µg/mL. It also gave an MIC (Enterobacter cloacae [19]) of 1 µg/mL, an MIC (Enterobacter cloacae [20]) of 0.125 µg/mL and an MIC (Enterobacter cloacae [21]) of 0.25 µg/mL. It also gave an MIC (Enterobacter cloacae [22]) of 1 µg/mL.

— ChEMBL document CHEMBL1154428, “Cloning, nucleotide sequencing, and analysis of the AcrAB-TolC efflux pump of Enterobacter cloacae and determination of its involvement in antibiotic resistance in a clinical isolate” (2007)
